Sampled rows, rich in hits. Any-hit rate of the full collection: about 2.8%.
PAFAH2 FP inh: inhibitors of human PAFAH2; inhibition, % at 3.39 µM; recombinant PAFAH2, FP-rhodamine activity probe, fluorescence polarization; actives 0.99% (n = 340,000); AID 492956; Q99487;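 active = inhibition above the mean over all tested compounds plus 3 SD, cut at about 30% in these data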;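 note: inhibitors block probe labeling of enzyme so polarization drops; 0% = enzyme with DMSO and 100% = wells lacking PAFAH2 protein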
PAFAH1B2 inh: blocks human PAF acetylhydrolase 1b catalytic subunit 2 | P68402 | recombinant PAFAH1B2, FP-rhodamine activity probe, fluorescence polarization | inhibition, % at 3.39 µM | actives 1.2% (n = 340,000);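 active = inhibition above the mean of all tested compounds plus 3 SD, cut at about 24% in these data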;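 note: 0% = enzyme with DMSO and 100% = wells lacking PAFAH1B2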
Target sequence (P68402 whole entry, looked up): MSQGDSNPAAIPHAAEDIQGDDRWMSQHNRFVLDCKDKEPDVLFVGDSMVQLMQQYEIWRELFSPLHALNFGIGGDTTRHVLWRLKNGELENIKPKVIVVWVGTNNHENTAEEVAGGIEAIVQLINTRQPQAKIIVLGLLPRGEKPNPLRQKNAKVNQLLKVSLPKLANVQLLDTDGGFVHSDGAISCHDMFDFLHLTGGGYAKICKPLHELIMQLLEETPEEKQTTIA
PAFAH1B3 FP inh: PAFAH1B3 (human) inhibition. inhibition, % at 3.39 µM. recombinant PAFAH1B3, FP-rhodamine probe, fluorescence polarization. AID 492972. actives 0.28% (n = 340,000);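 active = inhibition above the screen-wide average of all tested compounds plus 3 SD, cut at about 25% in these data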;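 note: 0% = enzyme with DMSO only and 100% = wells lacking PAFAH1B3 protein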
ASAP1 GAP inh: inhibitors of human ASAP1 ArfGAP activity. Q9ULH1. ASAP1-stimulated ARF1 GTP hydrolysis, GDP FP detection. inhibition, % at 16.5 µM. actives 0.19% (n = 360,000). AID 624377; in the data active = inhibition above about 25%;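 note: 0% = vehicle with enzyme and substrate and 100% = no enzyme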
pPAFAH inh: pPAFAH (human) enzyme inhibition | actives 1.5% (n = 330,000) | inhibition, % at 3.39 µM | Q13093 | recombinant pPAFAH, FP-rhodamine probe fluorescence polarization;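 active = inhibition above the mean inhibition across the screen plus 3 SD, cut at about 25% in these data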;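 note: inhibitors block binding of the rhodamine activity-based probe so polarization drops; 0% = enzyme with DMSO and 100% = wells lacking pPAFAH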
ARFGAP1 inhibitor: inhibits rat ARF GTPase activating protein 1. actives 0.26% (n = 360,000). Arfgap1-stimulated ARF1 GTP hydrolysis, GDP FP detection. Q62848. inhibition, % at 16.5 µM;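 active = inhibition above a per-plate limit, mean inhibition of low control wells plus 3 SD, cut at about 25% in these data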;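 note: 0% = DMSO wells with enzyme and 100% = wells lacking Arfgap1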
Target sequence (Q62848 1-136 limits assumed): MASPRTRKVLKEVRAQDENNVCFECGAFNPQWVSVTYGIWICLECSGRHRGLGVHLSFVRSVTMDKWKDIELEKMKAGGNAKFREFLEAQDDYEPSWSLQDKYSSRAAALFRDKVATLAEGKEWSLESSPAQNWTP
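system = rat Arfgap1 catalytic domain, aa 1-136 | technique = FP, GDP Alexa 633 tracer displaced from anti-GDP antibody, 620/688 nm | compound = one concentration, 16.5 µM, DMSO 1.26% | medium = HEPES-based buffer, pH 7.5 | timing = compound-enzyme preincubation 20 min, reaction 120 min, detection 60 min, 25 °C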
PAFAH2 FP conf: PAFAH2 (human) inhibition, confirmed; shares compounds with PAFAH2 FP inh; recombinant PAFAH2, FP-rhodamine activity probe, fluorescence polarization; inhibition, % at 3.39 µM; actives 65% (n = 2,300); AID 493030;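 active = mean inhibition over three repeats above a set limit taken from the earlier primary screen, cut at about 30% in these data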;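 note: inhibitor blocks binding of rhodamine activity probe so polarization falls; 0% = enzyme with DMSO and 100% = wells lacking PAFAH2 protein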
* hit, by the source's call; . = no result given.

SMILES	PAFAH2 FP inh	PAFAH1B2 inh	PAFAH1B3 FP inh	ASAP1 GAP inh	pPAFAH inh	ARFGAP1 inhibitor	PAFAH2 FP conf
Cc1ccc(NC(=O)C2CCN(C(=O)c3ccc(F)cc3)CC2)nc1	-0.7	-0.8	4.8	9.3	0.6	-3.5	.
O=C(COC(=O)c1ccccc1F)Nc1cccnc1Cl	35.1*	0.0	-11.4	-3.7	5.4	1.8	15.9
Cc1noc(C)c1COc1ccc(C(=O)OCC(=O)OC(C)(C)C)cc1	32.4*	1.2	8.2	15.4	8.6	14.6	29.5
NC(=O)Nc1ccc(C(=O)OCC(=O)Nc2ccc([N+](=O)[O-])cc2C(F)(F)F)cc1	66.1*	2.0	-5.3	1.8	-6.0	1.8	66.0*
Cc1ccc(S(=O)(=O)CCC(=O)OCC(=O)N2CCN(S(=O)(=O)c3ccc(Cl)cc3)CC2)cc1	-2.5	22.0	8.5	7.6	12.8	8.0	.
O=S(=O)(c1cccs1)N1CN(Cc2ccc(Cl)cc2)c2nc3ccccc3nc21	3.5	8.7	7.8	-2.6	1.0	-2.8	.
Cc1ccc(SCCC(=O)Nc2ccc(OCc3ccccc3)cc2)cc1	-0.7	-0.3	-2.2	-2.2	6.4	0.4	.
COc1cc(NS(=O)(=O)c2ccc(C)cc2)c2ncccc2c1	8.8	6.3	7.3	-4.7	6.8	-1.6	.
CC(=O)Nc1ccc(S(=O)(=O)N2CCN=C2SCc2ccc([N+](=O)[O-])cc2)cc1	4.7	1.4	-5.2	2.5	8.3	10.0	.
O=C(OCc1nnc(-c2ccccc2)o1)c1cccc(-n2cnnn2)c1	46.8*	3.5	5.6	2.1	-6.4	3.8	39.7*
CCOC(=O)c1sc(N/N=C/c2cccc(C)c2)nc1C	2.8	0.5	9.1	-4.9	9.6	1.3	.
COc1cc(C(=O)OCC(=O)Nc2cccc(S(=O)(=O)N3CCCC3)c2)ccc1OCC(C)C	44.7*	-7.5	-0.3	-14.1	2.6	-7.8	45.3*
O=C(COC(=O)/C=C/c1ccc(C(F)(F)F)cc1)NCC1CCCO1 (centres undefined)	10.1	0.1	-0.8	-1.6	7.6	-12.2	.
CCOc1ccccc1C(=O)OCC(=O)NCC1CCCCC1	44.3*	-1.3	8.9	10.9	12.8	-0.7	48.1*
O=C(CSc1n[nH]c(=O)[nH]c1=O)Nc1c(Cl)cc(Cl)cc1Cl	-9.6	-0.3	7.0	6.2	1.7	9.0	.
COC(=O)c1ccc2c(c1)NC(=O)C1CCCN21 (centres undefined)	.	.	.	.	-0.2	.	.
COc1cc(OC)c(OC)cc1CNC(=O)c1cccc(S(=O)(=O)N2CCc3ccccc3C2)c1	0.0	-3.3	-1.7	2.9	.	-2.0	.
CC(C)CC(NC(=O)C(NC(=O)C1CCC(=O)N1C(=O)OCc1ccccc1)C(C)C)C(=O)N1CCCC1C(N)=O (centres undefined)	39.6*	2.1	1.1	-4.3	-3.5	6.1	41.4*
C=CCNc1nc(C(=O)OCC(=O)Nc2cccc(SC)c2)cs1	61.6*	3.9	8.6	-5.6	.	-0.7	51.1*
COC(=O)[C@H](C)NC(=O)Nc1ccc(S(N)(=O)=O)cc1	3.3	6.8	-0.7	6.6	5.0	-18.4	.
CCOC(=O)N1CCN(C(=O)c2ccccc2NC(=O)c2ccc(Br)cc2)CC1	43.7*	2.5	-1.7	2.7	-4.0	3.4	25.8
O=C(OCc1nnc(-c2ccccc2)o1)c1ccc2c(c1)OCCO2	75.5*	-1.3	-0.7	3.9	9.9	9.0	60.2*
CCN(CC)S(=O)(=O)c1cc(C(=O)OCC(=O)Nc2cccc(Br)c2)ccc1F	31.5*	-7.7	-7.9	-12.3	14.7	-0.8	22.3
O=C(NNC(=O)c1cccc(O)c1)Nc1ccc([N+](=O)[O-])cc1	49.1*	3.7	7.1	15.8	-3.3	-2.9	0.6
NC(Cc1ccc(F)cc1)c1csc(Nc2ccc(C(F)(F)F)cn2)n1 (centres undefined)	.	.	.	-1.8	.	7.1	.
SMILES	PAFAH2 FP inh	PAFAH1B2 inh	PAFAH1B3 FP inh	ASAP1 GAP inh	pPAFAH inh	ARFGAP1 inhibitor	PAFAH2 FP conf
COc1ccc(/C=N/N(c2ccccc2)c2ccccc2)cc1O	8.3	7.1	15.3	6.7	.	7.8	.
COc1cccc(C(=O)OCC(=O)N2CCc3ccccc32)c1OC	43.3*	1.6	4.8	10.1	.	12.9	42.6*
CC(C)CNc1ncnc2[nH]ncc12	-12.1	-0.4	7.7	-12.0	.	-0.1	.
O=C(COC(=O)c1ccc(CNS(=O)(=O)c2ccc(F)c(Cl)c2)cc1)NCC1CCCCC1	58.6*	5.4	3.7	-0.9	6.9	8.7	65.6*
CCn1cnc2cc(NCc3ccc(Br)cc3)ccc21	.	.	.	7.9	9.0	-10.6	.
O=C(CN1CCN(CC(=O)Nc2cccc(F)c2)CC1)Nc1ccc(-c2ccccc2)cc1	2.9	9.4	6.1	-10.4	-1.9	-3.9	.

Screening results deposited in PubChem by The Scripps Research Institute Molecular Screening Center.
